In ChEMBL document CHEMBL1811814, “Synthesis and evaluation of indole, pyrazole, chromone and pyrimidine based conjugates for tumor growth inhibitory activities--development of highly efficacious cytotoxic agents” (Eur J Med Chem, 2010):

Columns and labels:
Assay type in all cases: functional
[1] = tested on: CAKI-1; experiment: Growth inhibition of human Caki1 cells assessed tumor cell growth at 10^-5 M; parameters: scale not given: the % may be the effect or the level left
In short: (§1)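 NCI 60-human-tumor-cell-line panel screen. Each compound was tested at a single concentration of 10^-5 M, and percent growth of tumor cells was recorded for each cell line. Growth inhibition was expressed from these percent-growth values.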

[2] = tested on: LOX IMVI; experiment: Growth inhibition of human LOXIMVI cells assessed tumor cell growth at 10^-5 M; parameters: scale not given: the % may be the effect or the level left; in short: as §1
[3] = tested on: EKVX; experiment: Growth inhibition of human EKVX cells
[4] = tested on: NCI-H460; experiment: Growth inhibition of human NCI-H460 cells
[5] = tested on: NCI-H23; experiment: Growth inhibition of human NCI-H23 cells assessed tumor cell growth at 10^-5 M; parameters: scale not given: the % may be the effect or the level left; in short: as §1
[6] = tested on: NCI-H322M; experiment: Growth inhibition of human NCI-H322M cells
[7] = tested on: DU-145; experiment: Growth inhibition of human DU145 cells assessed tumor cell growth at 10^-5 M; parameters: scale not given: the % may be the effect or the level left; in short: as §1
[8] = tested on: NCI-H460; experiment: Growth inhibition of human NCI-H460 cells assessed tumor cell growth at 10^-5 M; parameters: scale not given: the % may be the effect or the level left; in short: as §1
[9] = tested on: COLO 205; experiment: Growth inhibition of human COLO205 cells
[10] = tested on: UACC-257; experiment: Growth inhibition of human UACC257 cells
[11] = tested on: SF-295; experiment: Growth inhibition of human SF295 cells assessed tumor cell growth at 10^-5 M; parameters: scale not given: the % may be the effect or the level left; in short: as §1
[12] = tested on: 786-0; experiment: Growth inhibition of human 786-0 cells assessed tumor cell growth at 10^-5 M; parameters: scale not given: the % may be the effect or the level left; in short: as §1
[13] = tested on: RXF 393; experiment: Growth inhibition of human RXF393 cells
[14] = tested on: K562; experiment: Growth inhibition of human K562 cells assessed tumor cell growth at 10^-5 M; parameters: scale not given: the % may be the effect or the level left; in short: as §1
[15] = tested on: SN12C; experiment: Growth inhibition of human SN12C cells
[16] = tested on: SK-MEL-2; experiment: Growth inhibition of human SK-MEL-2 cells assessed tumor cell growth at 10^-5 M; parameters: scale not given: the % may be the effect or the level left; in short: as §1
[17] = tested on: SF-295; experiment: Growth inhibition of human SF295 cells
[18] = tested on: HOP-62; experiment: Growth inhibition of human HOP62 cells
[19] = tested on: TK-10; experiment: Growth inhibition of human TK10 cells
[20] = tested on: MDA-MB-435; experiment: Growth inhibition of human MDA-MB-435 cells assessed tumor cell growth at 10^-5 M; parameters: scale not given: the % may be the effect or the level left; in short: as §1
[21] = tested on: MDA-MB-231; experiment: Growth inhibition of human MDA-MB-231 cells assessed tumor cell growth at 10^-5 M; parameters: scale not given: the % may be the effect or the level left; in short: as §1
[22] = tested on: MDA-MB-468; experiment: Growth inhibition of human MDA-MB-468 cells
[23] = tested on: HCT-15; experiment: Growth inhibition of human HCT15 cells
[24] = tested on: SK-MEL-28; experiment: Growth inhibition of human SK-MEL-28 cells assessed tumor cell growth at 10^-5 M; parameters: scale not given: the % may be the effect or the level left; in short: as §1
[25] = tested on: HCC 2998; experiment: Growth inhibition of human HCC2998 cells
[26] = tested on: CAKI-1; experiment: Growth inhibition of human Caki1 cells
[27] = tested on: OVCAR-3; experiment: Growth inhibition of human OVCAR3 cells
[28] = tested on: NCI/ADR-RES; experiment: Growth inhibition of human NCI/ADR-RES cells
[29] = Growth inhibition of human RPMI8266 cells
[30] = tested on: SNB-19; experiment: Growth inhibition of human SNB19 cells
[31] = tested on: Malme-3M; experiment: Growth inhibition of human MALME-3M cells assessed tumor cell growth at 10^-5 M; parameters: scale not given: the % may be the effect or the level left; in short: as §1
[32] = tested on: SF-539; experiment: Growth inhibition of human SF539 cells
[33] = tested on: HCT-116; experiment: Growth inhibition of human HCT116 cells assessed tumor cell growth at 10^-5 M; parameters: scale not given: the % may be the effect or the level left; in short: as §1
[34] = tested on: OVCAR-8; experiment: Growth inhibition of human OVCAR8 cells
[35] = tested on: SNB-19; experiment: Growth inhibition of human SNB19 cells assessed tumor cell growth at 10^-5 M; parameters: scale not given: the % may be the effect or the level left
In short: (§2)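 Single-dose screen at 10^-5 M across the 60 human tumor cell line panel, run to NCI standards. The value is the percent growth of each cell line in the presence of compound. Compounds active at this dose moved on to five-concentration testing (10^-4 to 10^-8 M).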

[36] = tested on: KM12; experiment: Growth inhibition of human KM12 cells
[37] = tested on: MDA-MB-231; experiment: Growth inhibition of human MDA-MB-231 cells
[38] = Growth inhibition of human Hs 578T cells
[39] = tested on: MOLT-4; experiment: Growth inhibition of human MOLT4 cells assessed tumor cell growth at 10^-5 M; parameters: scale not given: the % may be the effect or the level left; in short: as §1
[40] = tested on: SN12C; experiment: Growth inhibition of human SN12C cells assessed tumor cell growth at 10^-5 M; parameters: scale not given: the % may be the effect or the level left; in short: as §1
[41] = tested on: IGROV-1; experiment: Growth inhibition of human IGROV1 cells assessed tumor cell growth at 10^-5 M; parameters: scale not given: the % may be the effect or the level left; in short: as §1
[42] = tested on: UO-31; experiment: Growth inhibition of human UO31 cells assessed tumor cell growth at 10^-5 M; parameters: scale not given: the % may be the effect or the level left; in short: as §2
[43] = tested on: M14; experiment: Growth inhibition of human M14 cells assessed tumor cell growth at 10^-5 M; parameters: scale not given: the % may be the effect or the level left; in short: as §1
[44] = tested on: SK-MEL-5; experiment: Growth inhibition of human SK-MEL-5 cells
[45] = tested on: NCI/ADR-RES; experiment: Growth inhibition of human NCI/ADR-RES cells assessed tumor cell growth at 10^-5 M; parameters: scale not given: the % may be the effect or the level left; in short: as §1
[46] = tested on: RXF 393; experiment: Growth inhibition of human RXF393 cells assessed tumor cell growth at 10^-5 M; parameters: scale not given: the % may be the effect or the level left; in short: as §1
[47] = tested on: SW-620; experiment: Growth inhibition of human SW620 cells
[48] = tested on: NCI-H522; experiment: Growth inhibition of human NCI-H522 cells
[49] = read-out: LC50 (the source's name)

O=C1Nc2ccccc2/C1=C/c1cn(C(=O)c2c(Cl)cccc2Cl)c2ccccc12
Activity [1]: 18.7% | Activity [2]: 48.4% | GI50 [3]: 2.8 µM | CC50 [3, 49]: > 100 µM | GI50 [4]: 1.9 µM | CC50 [4, 49]: 7.9 µM | Activity [5]: 56.9% | GI50 [6]: 2.9 µM | CC50 [6, 49]: > 100 µM | Activity [7]: 59.2% | Activity [8]: 71.1% | GI50 [9]: 7.6 µM | LC50 [9]: 54.9 µM | GI50 [10]: 5 µM | CC50 [10, 49]: 95.4 µM | Activity [11]: 44.5% | Activity [12]: 57% | GI50 [13]: 4.1 µM | CC50 [13, 49]: 43.6 µM | Activity [14]: 45.6% | GI50 [15]: 3.9 µM | CC50 [15, 49]: 70.7 µM | Activity [16]: 39.9% | GI50 [17]: 2.2 µM | CC50 [17, 49]: 66.1 µM | GI50 [18]: 12.8 µM | CC50 [18, 49]: > 100 µM | GI50 [19]: 10.4 µM | CC50 [19, 49]: > 100 µM | Activity [20]: 85.6% | Activity [21]: 55% | GI50 [22]: 4.4 µM | CC50 [22, 49]: 69.1 µM | GI50 [23]: 3.4 µM | CC50 [23, 49]: > 100 µM | Activity [24]: 81.4% | GI50 [25]: 6 µM | CC50 [25, 49]: 52.4 µM | GI50 [26]: 1.9 µM | CC50 [26, 49]: > 100 µM | GI50 [27]: 1.6 µM | CC50 [27, 49]: 8.1 µM | GI50 [28]: 3.4 µM | CC50 [28, 49]: > 100 µM | GI50 [29]: 3.4 µM | CC50 [29, 49]: > 100 µM | GI50 [30]: 7.2 µM | CC50 [30, 49]: > 100 µM | Activity [31]: 116.7% | GI50 [32]: 5 µM | CC50 [32, 49]: 66.1 µM | Activity [33]: 26% | GI50 [34]: 4.1 µM | CC50 [34, 49]: > 100 µM | Activity [35]: 68.6% | GI50 [36]: 1.8 µM | CC50 [36, 49]: 8.9 µM | GI50 [37]: 3.1 µM | CC50 [37, 49]: > 100 µM | GI50 [38]: 2.2 µM | CC50 [38, 49]: > 100 µM | Activity [39]: 43.9% | Activity [40]: 56% | Activity [41]: 25.7% | Activity [42]: 50.7% | Activity [43]: 66.2% | GI50 [44]: 7.6 µM | CC50 [44, 49]: 45.7 µM | Activity [45]: 57.7% | Activity [46]: -4.1% | GI50 [47]: 2.9 µM | CC50 [47, 49]: 52.4 µM | GI50 [48]: 4.2 µM | LC50 (concentration killing 50% of cells) [48]: 54.9 µM
